In publication PMC10205660 (Chemistry (Weinheim an der Bergstrasse, Germany), 2023):
Where two headings read alike, the source gives them in different places.

Legend:
Format in all cases: cell-based
K562 (leukemia) = experiment: Antiproliferative activity, K562
MCF7 (breast cancer) = experiment: Antiproliferative activity, MCF7
[1] = system: MCF7, K562 and A549 cell lines; experiment: Antiproliferative activity, statements in text without a single cell line; settings: for fold reduction in activity compared to cruentaren A: versus cruentaren A, cell line not stated; for antiproliferative activity at highest concentration: at 4 μM
A549 (lung cancer) = experiment: Antiproliferative activity, A549; settings: Homo sapiens
[2] = system: Hsp90-dependent client proteins (pAkt, Cyclin D1, GLUT1), Hsp70, Hsp90 in MCF7 cells; settings: MCF7, 48 h, Western blot; versus vehicle 0.25% DMSO
Method in brief: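 MCF7 cells exposed to test compound at the stated amounts for 48 h, alongside vehicle (0.25% DMSO) and 1 μM geldanamycin as the reference Hsp90 inhibitor. Cell lysates were immunoblotted for pAkt, Cyclin D1, GLUT1, Hsp70, Hsp90 and F1F0 ATP synthase.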

[3] = Homo sapiens, K562, read-out: IC50 values K562, K562
[4] = Homo sapiens, MCF7, read-out: IC50 values MCF7, MCF7
[5] = A549, read-out: IC50 values A549
[6] = Homo sapiens, K562, read-out: IC50 values K562
[7] = Homo sapiens, MCF7, read-out: IC50 values MCF7

Structure (SMILES) | IC50 (K562 (leukemia); [3]) [µM] | IC50 (MCF7 (breast cancer); [4]) [µM] | IC50 (A549 (lung cancer); [5]) [µM] | IC50 (K562 (leukemia); [6]) [µM] | IC50 (MCF7 (breast cancer); [7]) [µM] | other results
COC1=C2C[C@@H](C)C[C@H](OC)[C@H](O)[C@@H](C)/C=C(\C)[C@H](OC(N)=O)[C@@H](OC)/C=C\C=C(/C)C(=O)NC(=CC1=O)C2=O [geldanamycin, reference compound] |  |  |  |  |  | levels of Hsp70 and Hsp90 (heat shock response) [2]: increased
CCC[C@H](OC(C)=O)[C@@H](C)C(=O)NC/C=C\C[C@@H](C)[C@@H](OC(C)=O)[C@H](C)[C@@H]1C/C=C\C[C@H](C)[C@H](OC(C)=O)Cc2cc(OC)cc(O)c2C(=O)O1 [Compound 9, (2R,3R,4R,Z)-2-((3S,8S,9R,Z)-9-acetoxy-14-hydroxy-12-methoxy-8-methyl-1-oxo-3,4,7,8,9,10-hexahydro-1H-benzo[c][1]oxacyclododecin-3-yl)-8-((2R,3S)-3-acetoxy-2-methylhexanamido)-4-methyloct-6-en-3-yl acetate] |  |  | > 4 | > 4 | > 4 | antiproliferative activity at highest concentration [1]: inactive
CCC[C@H](OC(C)=O)[C@@H](C)C(=O)NC/C=C\C[C@@H](C)[C@@H](O)[C@H](C)[C@@H]1C/C=C\C[C@H](C)[C@H](OC(C)=O)Cc2cc(OC)cc(O)c2C(=O)O1 [Compound 8, (2R,3S)-1-(((5R,6R,7S,Z)-7-((3S,8S,9R,Z)-9-acetoxy-14-hydroxy-12-methoxy-8-methyl-1-oxo-3,4,7,8,9,10-hexahydro-1H-benzo[c][1]oxacyclododecin-3-yl)-6-hydroxy-5-methyloct-2-en-1-yl)amino)-2-methyl-1-oxohexan-3-yl acetate] |  |  | 3.36 | 1.28 | 0.574 | 
CCC[C@H](O)[C@@H](C)C(=O)NC/C=C\C[C@@H](C)[C@@H](OC(C)=O)[C@H](C)[C@@H]1C/C=C\C[C@H](C)[C@H](OC(C)=O)Cc2cc(OC)cc(O)c2C(=O)O1 [Compound 11, (2R,3R,4R,Z)-2-((3S,8S,9R,Z)-9-acetoxy-14-hydroxy-12-methoxy-8-methyl-1-oxo-3,4,7,8,9,10-hexahydro-1H-benzo[c][1]oxacyclododecin-3-yl)-8-((2R,3S)-3-hydroxy-2-methylhexanamido)-4-methyloct-6-en-3-yl acetate] |  |  | > 4 | > 4 | > 4 | antiproliferative activity at highest concentration [1]: inactive
CCC[C@H](O)[C@@H](C)C(=O)NC/C=C\C[C@@H](C)[C@@H](O)[C@H](C)[C@@H]1C/C=C\C[C@H](C)[C@H](OC(=O)CN)Cc2cc(OC)cc(O)c2C(=O)O1 [Compound 3, (3S,8S,9R,Z)-14-hydroxy-3-((2S,3R,4R,Z)-3-hydroxy-8-((2R,3S)-3-hydroxy-2-methylhexanamido)-4-methyloct-6-en-2-yl)-12-methoxy-8-methyl-1-oxo-3,4,7,8,9,10-hexahydro-1H-benzo[c][1]oxacyclododecin-9-yl glycinate] |  |  | 1.74 | 0.0148 | 0.0875 | fold difference of IC50 versus cruentaren A (K562 (leukemia); K562, versus cruentaren A): 10 fold
CCC[C@H](O)[C@@H](C)C(=O)NC/C=C\C[C@@H](C)[C@@H](O)[C@H](C)[C@@H]1C/C=C\C[C@H](C)C(=O)Cc2cc(OC)cc(O)c2C(=O)O1 [Compound 2, (2R,3S)-3-hydroxy-N-((5R,6R,7S,Z)-6-hydroxy-7-((3S,8S,Z)-14-hydroxy-12-methoxy-8-methyl-1,9-dioxo-3,4,7,8,9,10-hexahydro-1H-benzo[c][1]oxacyclododecin-3-yl)-5-methyloct-2-en-1-yl)-2-methylhexanamide] |  |  | 1.64 | 1.28 | 0.972 | 

More lines, main results first:

IC50 (K562 (leukemia); [3]) [µM] | IC50 (MCF7 (breast cancer); [4]) [µM] | IC50 (A549 (lung cancer); [5]) [µM] | Structure (SMILES) | IC50 (K562 (leukemia); [6]) [µM] | IC50 (MCF7 (breast cancer); [7]) [µM] | other results
1.12 | 0.52 | 1.24 | CCC[C@H](O)[C@@H](C)C(=O)NC[C@@H]1C[C@@H]1C[C@@H](C)[C@@H](O)[C@H](C)[C@@H]1C/C=C\C[C@H](C)[C@H](O)Cc2cc(OC)cc(O)c2C(=O)O1 [Compound 15, (2R,3S)-N-(((1R,2R)-2-((2R,3R,4S)-4-((3S,8S,9R,Z)-9,14-dihydroxy-12-methoxy-8-methyl-1-oxo-3,4,7,8,9,10-hexahydro-1H-benzo[c][1]oxacyclododecin-3-yl)-3-hydroxy-2-methylpentyl)cyclopropyl)methyl)-3-hydroxy-2-methylhexanamide] |  |  | fold reduction in activity compared to cruentaren A [1]: 100 fold
1.12 | 0.114 | 1.28 | CCC[C@H](O)[C@@H](C)C(=O)NC/C=C\C[C@@H](C)[C@@H](O)[C@H](C)[C@@H]1C/C=C\C[C@H](C)[C@H](OC(=O)[C@H](N)Cc2ccccc2)Cc2cc(OC)cc(O)c2C(=O)O1 [Compound 6, (3S,8S,9R,Z)-14-hydroxy-3-((2S,3R,4R,Z)-3-hydroxy-8-((2R,3S)-3-hydroxy-2-methylhexanamido)-4-methyloct-6-en-2-yl)-12-methoxy-8-methyl-1-oxo-3,4,7,8,9,10-hexahydro-1H-benzo[c][1]oxacyclododecin-9-yl D-phenylalaninate] |  |  | 
1.16 | 0.174 | 1.96 | CCC[C@H](O)[C@@H](C)C(=O)NC/C=C\C[C@@H](C)[C@@H](O)[C@H](C)[C@@H]1C/C=C\C[C@H](C)[C@H](OC(C)=O)Cc2cc(OC)cc(O)c2C(=O)O1 [Compound 10, (3S,8S,9R,Z)-14-hydroxy-3-((2S,3R,4R,Z)-3-hydroxy-8-((2R,3S)-3-hydroxy-2-methylhexanamido)-4-methyloct-6-en-2-yl)-12-methoxy-8-methyl-1-oxo-3,4,7,8,9,10-hexahydro-1H-benzo[c][1]oxacyclododecin-9-yl acetate] |  |  | IC50 (K562 (leukemia); Homo sapiens, K562, read-out: IC50 K562, K562): 1.16 µM; IC50 (MCF7 (breast cancer); Homo sapiens, MCF7, read-out: IC50 MCF7, MCF7): 0.17 µM; IC50 (A549 (lung cancer); A549, read-out: IC50 A549): 1.96 µM
0.065 | 0.051 | 2.46 | CCC[C@H](OC(=O)[C@H](N)Cc1ccccc1)[C@@H](C)C(=O)NC/C=C\C[C@@H](C)[C@@H](O)[C@H](C)[C@@H]1C/C=C\C[C@H](C)[C@H](OC(=O)[C@H](N)Cc2ccccc2)Cc2cc(OC)cc(O)c2C(=O)O1 [Compound 7, (2R,3S)-1-(((5R,6R,7S,Z)-7-((3S,8S,9R,Z)-9-((D-phenylalanyl)oxy)-14-hydroxy-12-methoxy-8-methyl-1-oxo-3,4,7,8,9,10-hexahydro-1H-benzo[c][1]oxacyclododecin-3-yl)-6-hydroxy-5-methyloct-2-en-1-yl)amino)-2-methyl-1-oxohexan-3-yl D-phenylalaninate] |  |  | IC50 (K562 (leukemia); read-out: IC50 values K562, K562): 0.0646 µM; IC50 (MCF7 (breast cancer); read-out: IC50 values MCF7, MCF7): 0.0513 µM
0.0483 | 0.00637 | 1.75 | CCC[C@H](O)[C@@H](C)C(=O)NC/C=C/C[C@@H](C)[C@@H](O)[C@H](C)[C@@H]1C/C=C\C[C@H](C)[C@H](O)Cc2cc(OC)cc(O)c2C(=O)O1 [Compound 16, (2R,3S)-N-((5R,6R,7S,E)-7-((3S,8S,9R,Z)-9,14-dihydroxy-12-methoxy-8-methyl-1-oxo-3,4,7,8,9,10-hexahydro-1H-benzo[c][1]oxacyclododecin-3-yl)-6-hydroxy-5-methyloct-2-en-1-yl)-3-hydroxy-2-methylhexanamide] |  |  | levels of Hsp70 and Hsp90 (heat shock response) [2]: remained at the same level as vehicle control
0.968 | 0.101 | 1.33 | CCC[C@H](O)[C@@H](C)C(=O)NC/C=C\C[C@@H](C)[C@@H](O)[C@H](C)[C@@H]1C/C=C\C[C@H](C)[C@H](OC(=O)[C@H](N)C(C)C)Cc2cc(OC)cc(O)c2C(=O)O1 [Compound 5, (3S,8S,9R,Z)-14-hydroxy-3-((2S,3R,4R,Z)-3-hydroxy-8-((2R,3S)-3-hydroxy-2-methylhexanamido)-4-methyloct-6-en-2-yl)-12-methoxy-8-methyl-1-oxo-3,4,7,8,9,10-hexahydro-1H-benzo[c][1]oxacyclododecin-9-yl D-valinate] |  |  | 
1.39 | 0.179 | 4 | CCC[C@H](O)[C@@H](C)C(=O)NCCCC[C@@H](C)[C@@H](O)[C@H](C)[C@@H]1CCCC[C@H](C)[C@H](O)Cc2cc(OC)cc(O)c2C(=O)O1 [Compound 12, (2R,3S)-N-((5R,6R,7S)-7-((3S,8S,9R)-9,14-dihydroxy-12-methoxy-8-methyl-1-oxo-3,4,5,6,7,8,9,10-octahydro-1H-benzo[c][1]oxacyclododecin-3-yl)-6-hydroxy-5-methyloctyl)-3-hydroxy-2-methylhexanamide] |  |  | 
1.32 | 0.0555 | 2.45 | CCC[C@H](O)[C@@H](C)C(=O)NC/C=C\C[C@@H](C)[C@@H](O)[C@H](C)[C@@H]1C/C=C\C[C@H](C)[C@H](OC(=O)[C@@H](C)N)Cc2cc(OC)cc(O)c2C(=O)O1 [Compound 4, (3S,8S,9R,Z)-14-hydroxy-3-((2S,3R,4R,Z)-3-hydroxy-8-((2R,3S)-3-hydroxy-2-methylhexanamido)-4-methyloct-6-en-2-yl)-12-methoxy-8-methyl-1-oxo-3,4,7,8,9,10-hexahydro-1H-benzo[c][1]oxacyclododecin-9-yl D-alaninate] |  |  | levels of Hsp70 and Hsp90 (heat shock response) [2]: remained at the same level as vehicle control
1.27 | 0.189 | 1.54 | CCC[C@H](O)[C@@H](C)C(=O)NC[C@H](O)[C@H](O)C[C@@H](C)[C@@H](O)[C@H](C)[C@@H]1C/C=C\C[C@H](C)[C@H](O)Cc2cc(OC)cc(O)c2C(=O)O1 [Compound 14, (2R,3S)-N-((2S,3R,5R,6R,7S)-7-((3S,8S,9R,Z)-9,14-dihydroxy-12-methoxy-8-methyl-1-oxo-3,4,7,8,9,10-hexahydro-1H-benzo[c][1]oxacyclododecin-3-yl)-2,3,6-trihydroxy-5-methyloctyl)-3-hydroxy-2-methylhexanamide] |  |  | fold reduction in activity compared to cruentaren A [1]: ~ 40 fold
